Results: ChEMBL document CHEMBL1149292, “A rational utilization of high-throughput screening affords selective, orally bioavailable 1-benzyl-3-carboxyazetidine sphingosine-1-phosphate-1 receptor agonists” (J Med Chem, 2004)
Activity calls are given as the source filed them. No cut-off for these calls is given here.

Assays:
Rattus norvegicus [1] = experiment: Decrease in peripheral blood lymphocyte counts in femoral artery cannulated Lewis rat at 3 mg/kg, po after 4 hrs; type: functional
Method in brief: (§1)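 Femoral artery cannulated Lewis rats (n = 3) given a single 3 mpk oral dose. PBL counts and plasma compound concentration sampled over time up to 72 h postdose. A repeat 3 mpk po challenge was given to the same animals.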

[2] = Volume of distribution at steady state in rhesus monkey at 1 mg/kg, po and 0.5 mg/kg, iv; type: ADME, organism-based, Macaca mulatta; conditions: in vivo, read-out: Vdss
[3] = target: Sphingosine 1-phosphate receptor 1 (Homo sapiens, UniProt P21453); experiment: Activity at human S1P1 receptor expressed in CHO cells by [35S]GTPgammaS binding assay; type: functional, cell-based
Method in brief: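 Agonism measured as ligand-induced [35S]-GTPγS binding to membranes of CHO cells stably expressing the human S1P receptor.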

[4] = target: Sphingosine 1-phosphate receptor 3 (Homo sapiens, UniProt Q99500); experiment: Displacement of [33P]sphingosine 1 phosphate from human S1P3 receptor expressed in CHO cells; type: cell-based
[5] = Plasma concentration in femoral artery cannulated Lewis rat at 3 mg/kg, po after 32 hrs; type: ADME, organism-based; parameters: dose 3 mg/kg, route oral
Method in brief: (§2)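 Femoral artery cannulated Lewis rats (n = 3) got a single 3 mpk oral dose. Compound plasma concentration (nM) was measured serially over time up to 72 h postdose. Peripheral blood lymphocyte counts were taken in parallel at the same time points. The same animals were later given a second 3 mpk oral dose.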

Rattus norvegicus [6] = experiment: Decrease in peripheral blood lymphocytes in Lewis rat at 3 mg/kg, po after 24 relative to hrs control; type: functional; parameters: scale not given: the % may be the effect or the level left
Method in brief: (§3)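 Rat oral dose-titration at 1–30 mpk po. Peripheral blood lymphocyte counts and plasma compound concentrations determined 24 h postdose.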

[7] = Plasma concentration in femoral artery cannulated Lewis rat at 3 mg/kg, po after 1 hr; type: ADME, organism-based; parameters: dose 3 mg/kg, route oral; method in brief: as §2
Canis familiaris = experiment: Plasma clearance in Beagle dog at 1 mg/kg, po and 0.5 mg/kg, iv; type: ADME, organism-based, Canis lupus familiaris; conditions: in vivo
Method in brief: (§4)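 Single-dose PK at 1.0 mpk po and 0.5 mpk iv. Plasma compound levels measured.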

Rhesus monkey = experiment: Maximal decrease in peripheral blood lymphocyte in rhesus monkey at 1 mg/kg, po after 24 hrs; type: functional, organism-based; parameters: dose 1 mg/kg; conditions: Macaca mulatta
Method in brief: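 Complete blood counts run alongside plasma concentrations after a single 1.0 mpk oral dose in beagle dog or rhesus monkey. Lymphocyte counts followed over time, with PBL lowering assessed at 24 h postdose.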

Rattus norvegicus [8] = experiment: Decrease in peripheral blood lymphocyte counts in femoral artery cannulated Lewis rat at 3 mg/kg, po after 0.5 hrs; type: functional; method in brief: as §1
Rattus norvegicus [9] = experiment: Decrease in peripheral blood lymphocyte counts in femoral artery cannulated Lewis rat at 3 mg/kg, po after 6 hrs; type: functional; method in brief: as §1
[10] = Bioavailability in rat at 2 mg/kg, po and 1 mg/kg, iv; type: ADME, organism-based; conditions: in vivo
Method in brief: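 Rat PK at 2.0 mpk po and 1.0 mpk iv. Plasma compound levels measured.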

[11] = Plasma concentration in femoral artery cannulated Lewis rat at 3 mg/kg, po after 0.25 hrs; type: ADME, organism-based; parameters: dose 3 mg/kg, route oral; method in brief: as §1
[12] = Volume of distribution at steady state in rat at 2 mg/kg, po and 1 mg/kg, iv; type: ADME, organism-based; conditions: in vivo, read-out: Vdss
[13] = target: Sphingosine 1-phosphate receptor 2 (Homo sapiens, UniProt O95136); experiment: Displacement of [33P]sphingosine 1 phosphate from human S1P2 receptor expressed in CHO cells; type: cell-based
[14] = Bioavailability in Beagle dog at 1 mg/kg, po and 0.5 mg/kg, iv; type: ADME, organism-based, Canis lupus familiaris; conditions: in vivo; method in brief: as §4
Mus musculus = experiment: Decrease in peripheral blood lymphocytes in po dosed mouse after 3 hrs; type: functional
Method in brief: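 Compound given orally to mice. Peripheral blood lymphocyte counts taken 3 h after dosing, expressed as average percent decrease in n = 3 animals versus controls (n = 3). ED50 from dose-titration.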

Rattus norvegicus [15] = experiment: Decrease in peripheral blood lymphocyte counts in femoral artery cannulated Lewis rat at 3 mg/kg, po after 2 hrs; type: functional; method in brief: as §1
[16] = Plasma clearance in rhesus monkey at 1 mg/kg, po and 0.5 mg/kg, iv; type: ADME, organism-based, Macaca mulatta; method in brief: as §4
Rattus norvegicus [17] = experiment: Decrease in peripheral blood lymphocyte counts in Lewis rat at 30 mg/kg, po after 24 hrs; type: functional; method in brief: as §3
Rattus norvegicus [18] = experiment: Decrease in peripheral blood lymphocyte counts in femoral artery cannulated Lewis rat at 3 mg/kg, po after 20 hrs; type: functional; method in brief: as §1
[19] = Half life in rhesus monkey at 1 mg/kg, po and 0.5 mg/kg, iv; conditions: in vivo
Rattus norvegicus [20] = experiment: Decrease in peripheral blood lymphocyte counts in Lewis rat at 1 mg/kg, po after 24 hrs; type: functional; method in brief: as §3
Rattus norvegicus [21] = experiment: Decrease in peripheral blood lymphocyte counts in femoral artery cannulated Lewis rat at 3 mg/kg, po after 0.25 hrs; type: functional; method in brief: as §1
[22] = Plasma concentration in Lewis rat at 3 mg/kg, po after 24 hrs; type: ADME, organism-based; parameters: dose 3 mg/kg, route oral; method in brief: as §3

Chain of Sphingosine 1-phosphate receptor 1 (P21453 whole entry): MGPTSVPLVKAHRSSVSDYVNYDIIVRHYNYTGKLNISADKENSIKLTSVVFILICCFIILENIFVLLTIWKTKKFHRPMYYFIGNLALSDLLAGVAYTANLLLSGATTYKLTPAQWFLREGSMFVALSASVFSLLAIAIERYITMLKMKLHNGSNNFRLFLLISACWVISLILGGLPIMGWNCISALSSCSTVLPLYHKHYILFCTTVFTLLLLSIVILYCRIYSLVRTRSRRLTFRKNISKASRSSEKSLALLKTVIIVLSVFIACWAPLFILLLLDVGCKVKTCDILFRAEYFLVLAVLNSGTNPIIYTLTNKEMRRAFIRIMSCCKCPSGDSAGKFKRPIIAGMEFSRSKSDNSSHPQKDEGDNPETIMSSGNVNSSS
Chain of Sphingosine 1-phosphate receptor 2 (O95136 whole entry): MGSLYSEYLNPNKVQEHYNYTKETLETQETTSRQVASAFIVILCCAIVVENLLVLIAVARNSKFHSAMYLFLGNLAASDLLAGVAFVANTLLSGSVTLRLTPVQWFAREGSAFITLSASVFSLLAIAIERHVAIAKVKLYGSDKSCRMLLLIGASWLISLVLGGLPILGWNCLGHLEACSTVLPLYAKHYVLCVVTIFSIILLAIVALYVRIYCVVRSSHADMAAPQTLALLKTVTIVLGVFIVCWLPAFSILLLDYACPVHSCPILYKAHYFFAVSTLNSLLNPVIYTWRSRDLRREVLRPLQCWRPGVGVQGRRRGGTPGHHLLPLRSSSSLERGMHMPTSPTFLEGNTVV
Chain of Sphingosine 1-phosphate receptor 3 (Q99500 whole entry): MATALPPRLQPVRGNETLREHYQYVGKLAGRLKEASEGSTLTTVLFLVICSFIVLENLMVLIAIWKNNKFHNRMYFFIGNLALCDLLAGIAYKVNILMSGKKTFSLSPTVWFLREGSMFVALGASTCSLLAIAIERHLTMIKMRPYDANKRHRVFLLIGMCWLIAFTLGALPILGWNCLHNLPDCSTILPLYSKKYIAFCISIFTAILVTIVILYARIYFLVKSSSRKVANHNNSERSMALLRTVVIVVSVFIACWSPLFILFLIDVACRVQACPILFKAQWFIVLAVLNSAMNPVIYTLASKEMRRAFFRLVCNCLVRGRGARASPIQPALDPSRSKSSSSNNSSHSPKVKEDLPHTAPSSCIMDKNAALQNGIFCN

- Vd [2]: 1.4 L/kg
- EC50 [3]: 0.5 nM (agonist)
- IC50 [4]: 530 nM (antagonist)
- concentration at 32 h [5]: 34 nM
- concentration at 1 h [7]: 270 nM
- clearance (Canis familiaris): 2.2 mL/min/kg
- bioavailability [10]: 79%
- concentration at 0.25 h [11]: 72 nM
- Vd [12]: 10 L/kg
- IC50 [13]: > 10000 nM
- bioavailability [14]: 66%
- clearance [16]: 1.5 mL/min/kg
- half-life [19]: 12.5 h
- concentration at 24 h [22]: 95 nM
Compound: O=C(O)C1CN(Cc2ccc(OCc3cc(-c4ccccc4)c(C(F)(F)F)s3)cc2)C1
- Activity (Rattus norvegicus [1]): 1130 µL⁻¹
- Activity (Rattus norvegicus [6]): 78%
- Activity (Rhesus monkey): Active
- Activity (Rattus norvegicus [8]): 4200 µL⁻¹
- Activity (Rattus norvegicus [9]): 1330 µL⁻¹
- ED50 (Mus musculus): 0.44 mg/kg
- Activity (Rattus norvegicus [15]): 1770 µL⁻¹
- Activity (Rattus norvegicus [17]): 1430 µL⁻¹
- Activity (Rattus norvegicus [18]): 1530 µL⁻¹
- Activity (Rattus norvegicus [20]): 2230 µL⁻¹
- Activity (Rattus norvegicus [21]): 4400 µL⁻¹
